Data on three compounds can be found in ChEMBL document CHEMBL1641573, “3-[(Imidazolidin-2-yl)imino]indazole ligands with selectivity for the α(2)-adrenoceptor compared to the imidazoline I(1) receptor” (Bioorg Med Chem, 2011).

Assay [1] deals with T1, Adrenergic receptor alpha-2 (Rattus norvegicus, UniProt P22086+P19328+P22909).
T1 sequence (P22086 whole entry): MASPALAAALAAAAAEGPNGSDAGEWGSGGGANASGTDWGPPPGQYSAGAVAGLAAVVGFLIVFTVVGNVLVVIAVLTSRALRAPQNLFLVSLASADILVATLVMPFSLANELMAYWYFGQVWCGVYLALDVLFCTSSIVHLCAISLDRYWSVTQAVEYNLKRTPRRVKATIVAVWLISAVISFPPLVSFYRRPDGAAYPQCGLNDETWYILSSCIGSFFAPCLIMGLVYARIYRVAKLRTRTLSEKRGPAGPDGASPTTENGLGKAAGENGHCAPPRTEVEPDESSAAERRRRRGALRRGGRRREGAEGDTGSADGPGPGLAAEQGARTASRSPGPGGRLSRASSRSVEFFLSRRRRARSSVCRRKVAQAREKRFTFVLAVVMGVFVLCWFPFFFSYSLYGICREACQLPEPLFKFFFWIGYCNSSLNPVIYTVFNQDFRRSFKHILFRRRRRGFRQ
T1 sequence (P19328 whole entry): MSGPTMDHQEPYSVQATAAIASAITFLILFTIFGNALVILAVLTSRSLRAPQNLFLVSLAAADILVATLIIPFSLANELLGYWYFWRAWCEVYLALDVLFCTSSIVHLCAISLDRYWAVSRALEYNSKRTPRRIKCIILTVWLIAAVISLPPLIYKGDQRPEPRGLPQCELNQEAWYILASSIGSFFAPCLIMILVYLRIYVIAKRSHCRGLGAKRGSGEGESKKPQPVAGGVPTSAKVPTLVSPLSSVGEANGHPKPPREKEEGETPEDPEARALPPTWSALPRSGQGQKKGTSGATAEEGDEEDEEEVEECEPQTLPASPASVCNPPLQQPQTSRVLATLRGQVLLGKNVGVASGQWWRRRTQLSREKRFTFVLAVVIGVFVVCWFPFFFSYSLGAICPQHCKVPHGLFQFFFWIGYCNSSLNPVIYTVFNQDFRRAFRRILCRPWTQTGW
T1 sequence (P22909 whole entry): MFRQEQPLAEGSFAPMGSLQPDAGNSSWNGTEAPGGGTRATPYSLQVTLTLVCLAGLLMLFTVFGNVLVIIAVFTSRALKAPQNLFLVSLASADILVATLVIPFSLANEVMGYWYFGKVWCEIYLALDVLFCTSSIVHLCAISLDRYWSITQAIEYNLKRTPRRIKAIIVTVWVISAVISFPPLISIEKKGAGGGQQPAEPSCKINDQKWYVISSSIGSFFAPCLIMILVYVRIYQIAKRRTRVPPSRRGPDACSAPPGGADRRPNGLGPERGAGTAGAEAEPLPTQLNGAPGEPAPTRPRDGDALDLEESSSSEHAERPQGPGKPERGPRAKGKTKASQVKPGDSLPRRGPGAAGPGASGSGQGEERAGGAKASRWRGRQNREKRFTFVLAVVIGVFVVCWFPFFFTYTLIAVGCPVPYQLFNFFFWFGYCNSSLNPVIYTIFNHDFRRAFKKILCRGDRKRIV
As to the kind of experiment: Displacement of [3H]RX821002 from alpha2 adrenergic receptor in Sprague-Dawley rat brain membrane after 45 mins by liquid scintillation counting. Format: cell membranes. The gist of the method:
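Crude P2 brain membranes from male Sprague–Dawley rats (0.2–0.3 mg protein) incubated with 11 concentrations (0.01 nM–100 µM) and 1 nM of [3H]2BFI (I2), [3H]prazosin (α1) or [3H]RX821002 (α2), at room temperature in triplicate. Non-specific binding: BU224, phenylephrine or rauwolscine. Filtration, scintillation counting, Ki by Cheng–Prusoff from 3–4 experiments.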
Background: Displacement assays read how much labelled ligand stays bound in the presence of the test substance.

Assay [2] addresses T2, Alpha-2A adrenergic receptor (Homo sapiens) (UniProt P08913).
T2 sequence (whole entry): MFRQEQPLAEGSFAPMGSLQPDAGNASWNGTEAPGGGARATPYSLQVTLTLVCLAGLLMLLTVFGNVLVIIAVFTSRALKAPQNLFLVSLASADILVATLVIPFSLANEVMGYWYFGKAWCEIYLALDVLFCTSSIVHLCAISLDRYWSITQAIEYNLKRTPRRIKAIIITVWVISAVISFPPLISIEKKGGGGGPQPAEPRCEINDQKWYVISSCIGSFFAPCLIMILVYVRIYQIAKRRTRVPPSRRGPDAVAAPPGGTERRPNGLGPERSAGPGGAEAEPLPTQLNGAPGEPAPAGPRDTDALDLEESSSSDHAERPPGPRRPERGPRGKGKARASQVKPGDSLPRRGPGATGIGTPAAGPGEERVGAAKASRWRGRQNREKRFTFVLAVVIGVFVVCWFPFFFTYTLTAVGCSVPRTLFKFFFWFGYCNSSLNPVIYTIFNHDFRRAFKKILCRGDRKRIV
As to the kind of experiment: Agonist activity at human recombinant alpha2A adrenergic receptor expressed in CHO cells assessed as induction of [35S]GTPgammaS binding after 60 mins by scintillation counting relative to noradrenaline. In kind it is functional, cell-based. In short, it runs like this: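 Membranes from CHO-K1 cells expressing human α2A-adrenoceptor, in Tris buffer pH 7.4 with 10 µM GDP, 5 mM MgCl2 and 150 mM NaCl; 5 µg protein preincubated with agonist 30 min at 37 °C, then 0.1 nM [35S]GTPγS for 60 min at 37 °C. Filtration and scintillation counting, duplicates, at least three repeats. Curve fit gave EC50 and intrinsic activity as % of noradrenaline.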

In a further assay the test system is Rattus norvegicus. As to the kind of experiment: Cardioprotectant activity in Wistar rat assessed as change in mean arterial pressure at 0.1 mg/kg, iv. Format: functional, Artery.
The target of assay [3] is T3, Alpha-2A adrenergic receptor (Homo sapiens, UniProt P08913).
T3 sequence (P08913 whole entry): T2 sequence (whole entry)
The assay is described as follows: Agonist activity at human recombinant alpha2A adrenergic receptor expressed in CHO cells assessed as induction of [35S]GTPgammaS binding after 60 mins by scintillation counting. Format: functional, cell-based. The gist of the method: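 Membranes from CHO-K1 cells expressing human α2A-adrenoceptor, in Tris buffer pH 7.4 with 10 µM GDP, 5 mM MgCl2 and 150 mM NaCl; 5 µg protein preincubated with agonist 30 min at 37 °C, then 0.1 nM [35S]GTPγS for 60 min at 37 °C. Filtration and scintillation counting, duplicates, at least three repeats.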

The Ki is a dissociation constant, usually derived from enzyme kinetics or from competition with a known ligand. The term EC50 denotes the concentration at which the effect is half-maximal. As for `Cl.Clc1cccc2c(N=C3NCCN3)n[nH]c12`, the Ki in assay [1] amounted to 133 nM. In assay [2], the Intrinsic activity worked out at 66%. Moreover, in the assay with Rattus norvegicus, the Activity was -21.7 mmHg. The EC50 in assay [3] was found to be 73 nM.

Consider `Cc1cccc2[nH]nc(N=C3NCCN3)c12.Cl`, for which the inhibition constant Ki in assay [1] turned out to be 22.6 nM. Besides, in assay [2], the Intrinsic activity turned out to be 40%. Further, the Activity in the assay on Rattus norvegicus was -53.5 mmHg. Also, the EC50 in assay [3] was found to be 14 nM.

Take `Cl.Clc1cccc2[nH]nc(N=C3NCCN3)c12`: the Ki in assay [1] worked out at 15.9 nM. The Intrinsic activity in assay [2] came out at 13%. In addition, in the assay with Rattus norvegicus, the Activity is on record as -10.8 mmHg. In assay [3], the EC50 was found to be 240 nM.
